ChEMBL document CHEMBL1152579, “Substrate specificity effects of lipoxygenase products and inhibitors on soybean lipoxygenase-1” (Bioorg Med Chem, 2009)
pKi: −log10 of the molar value. Where a name gives a salt, the structure may show the parent alone.

What was measured:
[1] = biological target: T1, Seed linoleate 13S-lipoxygenase-1 (Glycine max) (UniProt P08170); experiment: Allosteric inhibition of soybean LO1 assessed as increase in arachidonic acid/linoleic acid ratio at 5 uM by substrate specificity assay
T1 sequence (whole entry): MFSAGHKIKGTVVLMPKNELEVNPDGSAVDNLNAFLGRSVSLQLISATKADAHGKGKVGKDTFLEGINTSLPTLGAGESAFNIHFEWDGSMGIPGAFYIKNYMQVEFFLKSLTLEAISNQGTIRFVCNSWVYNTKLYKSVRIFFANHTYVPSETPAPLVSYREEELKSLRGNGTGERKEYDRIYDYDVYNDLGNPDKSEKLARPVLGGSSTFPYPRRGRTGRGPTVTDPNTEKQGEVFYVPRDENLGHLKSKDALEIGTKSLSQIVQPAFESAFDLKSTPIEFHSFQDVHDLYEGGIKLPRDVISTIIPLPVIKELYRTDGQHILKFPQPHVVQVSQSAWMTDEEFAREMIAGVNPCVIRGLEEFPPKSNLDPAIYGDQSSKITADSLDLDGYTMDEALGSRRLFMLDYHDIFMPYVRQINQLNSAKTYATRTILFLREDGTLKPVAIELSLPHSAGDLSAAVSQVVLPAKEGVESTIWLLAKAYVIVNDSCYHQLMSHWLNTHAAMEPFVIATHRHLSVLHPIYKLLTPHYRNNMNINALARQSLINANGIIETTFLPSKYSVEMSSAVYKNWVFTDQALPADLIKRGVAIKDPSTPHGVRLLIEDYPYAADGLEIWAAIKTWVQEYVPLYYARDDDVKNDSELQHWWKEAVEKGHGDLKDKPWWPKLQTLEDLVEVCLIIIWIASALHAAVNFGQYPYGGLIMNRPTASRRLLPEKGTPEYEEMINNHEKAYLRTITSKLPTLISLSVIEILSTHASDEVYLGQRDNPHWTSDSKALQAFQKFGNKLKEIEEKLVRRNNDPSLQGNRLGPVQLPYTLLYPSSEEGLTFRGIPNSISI

[2] = biological target: T1, Seed linoleate 13S-lipoxygenase-1 (Glycine max); experiment: Competitive inhibition of soybean LO1 assessed as increase in arachidonic acid/linoleic acid ratio at 5 uM by substrate specificity assay
[3] = biological target: T1, Seed linoleate 13S-lipoxygenase-1 (Glycine max); experiment: Inhibition of soybean LO1 assessed as increase in non-endogenous arachidonic acid/linoleic acid maximal ratio by substrate specificity assay
Method in brief: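 Inhibitor titrated into competitive substrate-capture reactions: sLO-1 with 1:1 AA:LA at 1 μM total substrate, 100 mM borate pH 9.2, 22 °C. Product ratio was measured by HPLC at each concentration. The change in (kcat/KM)AA/(kcat/KM)LA ratio was plotted against inhibitor concentration and fit to a saturation curve, giving the maximal ratio at saturation.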

[4] = biological target: T1, Seed linoleate 13S-lipoxygenase-1 (Glycine max); experiment: Allosteric inhibition of soybean LO1 assessed as increase in arachidonic acid/linoleic acid ratio at 10 uM by substrate specificity assay
[5] = biological target: T2, Seed linoleate 13S-lipoxygenase-1 (Glycine max, UniProt P08170); experiment: Binding affinity to soybean LO1
T2 sequence (P08170 whole entry): T1 sequence (whole entry)

[6] = biological target: T1, Seed linoleate 13S-lipoxygenase-1 (Glycine max); experiment: Allosteric inhibition of soybean LO1 assessed as increase in arachidonic acid/linoleic acid ratio at 1 uM by substrate specificity assay
[7] = biological target: T1, Seed linoleate 13S-lipoxygenase-1 (Glycine max); experiment: Allosteric inhibition of soybean LO1 assessed as increase in arachidonic acid/linoleic acid ratio at 1 uM by substrate specificity assay
[8] = biological target: T1, Seed linoleate 13S-lipoxygenase-1 (Glycine max); experiment: Allosteric inhibition of soybean LO1 assessed as increase in arachidonic acid/linoleic acid ratio at 0.5 uM by substrate specificity assay
[9] = biological target: T1, Seed linoleate 13S-lipoxygenase-1 (Glycine max); experiment: Mixed-type inhibition of soybean LO1 assessed as increase in arachidonic acid/linoleic acid ratio at 13 uM by substrate specificity assay
[10] = biological target: T1, Seed linoleate 13S-lipoxygenase-1 (Glycine max); experiment: Mixed-type inhibition of soybean LO1 assessed as increase in arachidonic acid/linoleic acid ratio at 30 uM by substrate specificity assay
[11] = biological target: T2, Seed linoleate 13S-lipoxygenase-1; experiment: Binding affinity to allosteric site of soybean LO1
[12] = biological target: T1, Seed linoleate 13S-lipoxygenase-1 (Glycine max); experiment: Mixed-type inhibition of soybean LO1 assessed as increase in arachidonic acid/linoleic acid ratio at 65 uM by substrate specificity assay

| Ratio [1] | Ratio [2] | Ratio [3] | Ratio [4] | pKi [5] | Ratio [6] | Ratio [7] | Ratio [8] | Ratio [9] | Ratio [10] | pKi [11] | Ratio [12] | SMILES |
| --- | --- | --- | --- | --- | --- | --- | --- | --- | --- | --- | --- | --- |
| 4.8 | 4.7 | 5.4 | 4.8 | 6.15 | 3.2 | 3.2 | 2.5 | – | – | – | – | CCCCCCCC/C=C\CCCCCCCCOS(=O)(=O)O [OLEYL SULFATE] |
| – | – | 7.4 | – | – | – | – | – | 2.3 | 3 | 3.85 | 4 | CCCCCC/C=C\CCCCCCCCOS(=O)(=O)O |
